In publication PMC11649739 (Clinical Pharmacokinetics, 2024):
Read-outs that look alike come from different tables or passages of the source.

How the values were obtained:
[1] = type: in vivo, human; details: for AUC / concentration at 24 h / Cmax: human, plasma, oral; for Cmax: Entire Cmax
Procedure, shortened: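 Ensitrelvir was dosed once daily, 375 mg on day 1 then 125 mg on days 2–5, or 750/250 mg. A population PK model was fitted to 8034 plasma concentrations from 2060 healthy and SARS-CoV-2-infected participants: two-compartment, first-order absorption, with covariates tested on CL/F. Empirical Bayesian estimates from the final model were used to calculate individual exposures for SCORPIO-SR phase III participants.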

[2] = system: breast cancer resistance protein; details: drug interactions; cited from earlier work
cytochrome P450 3A = details: drug interactions; cited from earlier work
[3] = cited from earlier work
SARS-CoV-2 [4] = type: in vivo, human
Procedure, shortened: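 Phase III SCORPIO-SR participants received ensitrelvir or placebo. Dosing was once daily for 5 days, either 375 mg on day 1 then 125 mg on days 2–5, or 750 mg then 250 mg. Day-1 C24 (also Cmax and AUC) came from empirical Bayesian post hoc estimates. For placebo these were set to 0. Exposures were split into quartiles and boxplotted against change from baseline in viral RNA on day 4. Sub-LLOQ RNA values were set to LLOQ.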

SARS-CoV-2 [5] = details: cited from earlier work
P-glycoprotein = details: drug interactions; cited from earlier work
[6] = 250 mg group: 750 mg on day 1 and 250 mg on days 2–5, Bayesian-estimated
[7] = 250 mg group: 750 mg on day 1 and 250 mg on days 2–5, day 1
[8] = 250 mg group: 750 mg on day 1 and 250 mg on days 2–5, day 5

For `Cn1cnc(Cn2c(=O)[nH]/c(=N\c3cc4cn(C)nc4cc3Cl)n(Cc3cc(F)c(F)cc3F)c2=O)n1` [ensitrelvir], the “CL/F, Minimum” value [1, 6] was 0.0963 L/h, the “Vc/F, Maximum” value [1, 6] was 28.1 L and the “Vc/F, Mean” value [1, 6] was 14.5 L. For the same compound, the “Vc/F, Median” value [1, 6] was 14.1 L, the “Vc/F, Minimum” value [1, 6] was 7.31 L and the “AUC_d1, Maximum” value [1, 7] was 1617 µg·h/mL. The “AUC_d1, Minimum” value [1, 7] was 375.0 µg·h/mL, the “Cmax_d1, Maximum” value [1, 7] was 86900 ng/mL and the “Cmax_d1, Mean” value [1, 7] was 48900 ng/mL. For the same compound, the “Cmax_d1, Median” value [1, 7] was 47700 ng/mL, the “Cmax_d1, Minimum” value [1, 7] was 24900 ng/mL and the “AUC_d5, Maximum” value [1, 8] was 2502 µg·h/mL. The “AUC_d5, Minimum” value [1, 8] was 615.4 µg·h/mL, the “Cmax_d5, Maximum” value [1, 8] was 104000 ng/mL and the “Cmax_d5, Mean” value [1, 8] was 56400 ng/mL. The “Cmax_d5, Median” value [1, 8] was 55100 ng/mL, the “Cmax_d5, Minimum” value [1, 8] was 31900 ng/mL and the AUC ([1]; AUC_d1, Mean, 125 mg group: 375 mg on day 1 and 125 mg on days 2–5, day 1) was 438 µg·h/mL. The AUC ([1]; AUC_d1, Mean, 250 mg group: 750 mg on day 1 and 250 mg on days 2–5, day 1) was 910 µg·h/mL, the AUC ([1]; AUC_d1, Median, 125 mg group: 375 mg on day 1 and 125 mg on days 2–5, day 1) was 432 µg·h/mL and the AUC ([1]; AUC_d1, Median, 250 mg group: 750 mg on day 1 and 250 mg on days 2–5, day 1) was 887 µg·h/mL. It also gave an AUC ([1]; AUC_d5, Mean, 125 mg group: 375 mg on day 1 and 125 mg on days 2–5, day 5) of 578 µg·h/mL, an AUC ([1]; AUC_d5, Mean, 250 mg group: 750 mg on day 1 and 250 mg on days 2–5, day 5) of 1230 µg·h/mL and an AUC ([1]; AUC_d5, Median, 125 mg group: 375 mg on day 1 and 125 mg on days 2–5, day 5) of 568 µg·h/mL. It also gave an AUC ([1]; AUC_d5, Median, 250 mg group: 750 mg on day 1 and 250 mg on days 2–5, day 5) of 1200 µg·h/mL, a concentration at 24 h ([1]; C24_d1, Maximum, 125 mg group: 375 mg on day 1 and 125 mg on days 2–5, 24 h postdose on day 1) of 27600 ng/mL and a concentration at 24 h ([1]; C24_d1, Maximum, 250 mg group: 750 mg on day 1 and 250 mg on days 2–5, 24 h postdose on day 1) of 61000 ng/mL. For the same compound, the concentration at 24 h ([1]; C24_d1, Mean, 125 mg group: 375 mg on day 1 and 125 mg on days 2–5, 24 h postdose on day 1) was 16600 ng/mL, the concentration at 24 h ([1]; C24_d1, Mean, 250 mg group: 750 mg on day 1 and 250 mg on days 2–5, 24 h postdose on day 1) was 34800 ng/mL and the concentration at 24 h ([1]; C24_d1, Median, 125 mg group: 375 mg on day 1 and 125 mg on days 2–5, 24 h postdose on day 1) was 16500 ng/mL. For the same compound, the concentration at 24 h ([1]; C24_d1, Median, 250 mg group: 750 mg on day 1 and 250 mg on days 2–5, 24 h postdose on day 1) was 34200 ng/mL, the concentration at 24 h ([1]; C24_d1, Minimum, 125 mg group: 375 mg on day 1 and 125 mg on days 2–5, 24 h postdose on day 1) was 8430 ng/mL and the concentration at 24 h ([1]; C24_d1, Minimum, 250 mg group: 750 mg on day 1 and 250 mg on days 2–5, 24 h postdose on day 1) was 19400 ng/mL. It also gave a concentration at 24 h ([1]; C24_d5, Maximum, 125 mg group: 375 mg on day 1 and 125 mg on days 2–5, 24 h postdose on day 5) of 35200 ng/mL, a concentration at 24 h ([1]; C24_d5, Maximum, 250 mg group: 750 mg on day 1 and 250 mg on days 2–5, 24 h postdose on day 5) of 80900 ng/mL and a concentration at 24 h ([1]; C24_d5, Mean, 125 mg group: 375 mg on day 1 and 125 mg on days 2–5, 24 h postdose on day 5) of 19500 ng/mL. It also gave a concentration at 24 h ([1]; C24_d5, Mean, 250 mg group: 750 mg on day 1 and 250 mg on days 2–5, 24 h postdose on day 5) of 41800 ng/mL, a concentration at 24 h ([1]; C24_d5, Median, 125 mg group: 375 mg on day 1 and 125 mg on days 2–5, 24 h postdose on day 5) of 19200 ng/mL and a concentration at 24 h ([1]; C24_d5, Median, 250 mg group: 750 mg on day 1 and 250 mg on days 2–5, 24 h postdose on day 5) of 40800 ng/mL. It also gave a concentration at 24 h ([1]; C24_d5, Minimum, 125 mg group: 375 mg on day 1 and 125 mg on days 2–5, 24 h postdose on day 5) of 10500 ng/mL, a concentration at 24 h ([1]; C24_d5, Minimum, 250 mg group: 750 mg on day 1 and 250 mg on days 2–5, 24 h postdose on day 5) of 24300 ng/mL and an AUC ([1]; Entire AUC, Mean, 125 mg group: 375 mg on day 1 and 125 mg on days 2–5) of 2570 µg·h/mL. For the same compound, the AUC ([1]; Entire AUC, Mean, 250 mg group: 750 mg on day 1 and 250 mg on days 2–5) was 5430 µg·h/mL, the AUC ([1]; Entire AUC, Median, 125 mg group: 375 mg on day 1 and 125 mg on days 2–5) was 2530 µg·h/mL and the AUC ([1]; Entire AUC, Median, 250 mg group: 750 mg on day 1 and 250 mg on days 2–5) was 5320 µg·h/mL. The Cmax ([1]; Mean, 250 mg group: 750 mg on day 1 and 250 mg on days 2–5) was 56400 ng/mL, the Cmax ([1]; Median, 250 mg group: 750 mg on day 1 and 250 mg on days 2–5) was 55100 ng/mL and the “inhibition of breast cancer resistance protein” value [2] was “inhibits”. For the same compound, the “inhibition of cytochrome P450 3A” value (cytochrome P450 3A) was “inhibits”, the “effect of food intake on pharmacokinetic profiles” value [3] was “not substantially affected” and the “recovered in the urine as unchanged ensitrelvir” value ([3]; dose groups ranging from 20 to 1000 mg) was 12.9–21.8%. The “effect of fed state on Cmax” value ([3]; fed state with a high-fat/high-calorie meal vs fasted, phase I study) was “not affected”, the “pharmacokinetic profiles among various populations” value ([3]; including healthy white participants) was “not meaningfully different” and the “terminal elimination half-life (t½,z)” value ([3]; single administration) was 42.2 to 48.1 h. For the same compound, the “increase of Cmax and AUC0–inf with dose” value ([3]; single oral administration, 20 to 2000 mg, fasted state) was “almost dose-proportional”, the “time at which maximum plasma concentration is reached” value ([3]; single oral administration) was “around 2.50 h” and the “antiviral effects between the 375/125 mg and 750/250 mg doses” value (SARS-CoV-2 [4]; C24 on day 1 between 8.43 and 61.0 μg/mL) was “did not differ”. The “virus RNA decrease across exposure categories (C24 on day 1 quartiles)” value (SARS-CoV-2 [4]; day 4, within the exposure range evaluated, phase III of SCORPIO-SR) was “decreased to a similar extent in all categories”, the “change from baseline in the amount of SARS-CoV-2 viral RNA on day 4, versus placebo” value (SARS-CoV-2 [4]; ensitrelvir dosing groups, phase III of SCORPIO-SR) was “lower in the ensitrelvir dosing group than in the placebo group” and the “time to five COVID-19 symptoms” value (SARS-CoV-2 [5]; 125-mg group, phase III of SCORPIO-SR) was 167.9 h. The “clearance of SARS-CoV-2” value (SARS-CoV-2 [5]; both dose groups 375/125 mg and 750/250 mg) was “rapid clearance of SARS-CoV-2” and the “inhibition of P-glycoprotein” value (P-glycoprotein) was “inhibits”.
